From ChEMBL document CHEMBL1156469 (2007)
Active and inactive are the calls of the source. The calls are words filed in the database; no cut-off is given here.

Tests used:
MC3T3-E1 = experiment: Reversal of increase in ER.DNA complex in mouse MC3T3-E1 cells at 1 uM by RT-PCR in presence of PP2; format: functional, cell-based
How it was run: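 BMP-2 promoter quantified by real-time PCR (45 cycles, 61 °C anneal), reported as IP-to-input Ct ratio. DN-Src by 3 μg vector, PP2 at 10 μM; ICI182780 and tamoxifen at indicated concentrations.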

Osteoblast [1] = experiment: Effect on histone H1 gene expression in rat primary osteoblast cells assessed as expression ratio of treated to untreated control by microarray analysis; format: functional
How it was run: (§1)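 Resveratrol-treated and vehicle-treated primary osteoblasts were profiled on a mouse osteogenesis-focused cDNA array (GEArray Q series) built to track gene expression during osteogenic differentiation. Each gene's signal in treated cells was expressed as a ratio to untreated control.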

Rattus norvegicus [2] = experiment: Antiapoptotic activity against osteoblasts in ovariectomized Wistar rat at 10 mg/kg after 10 weeks; format: functional, organism-based; set-up: dose 10 mg/kg
How it was run: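 After 10 weeks, lumbar vertebrae were removed. Apoptotic osteoblasts were detected by TUNEL staining (Klenow FragEL) in undecalcified, plastic-embedded sections. Values are means ± S.D.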

[3] = Reversal of induction of BMP2 expression in mouse MC3T3-E1 cells at 1 uM by Western blot in presence of ICI-182780; format: functional, cell-based
MDA-MB-231 = experiment: Antitumor activity against human MDA-MB-231 cells xenografted in SCID mouse orthotropic model assessed as inhibition of 17beta estradiol-induced tumor weight at 10 mg/kg for 2 days; format: functional; set-up: scale not given: the % may be the effect or the level left
How it was run: (§2)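 Tumor cells were inoculated orthotopically into the mammary fat pad of 6-week-old female SCID mice. […] Tumor volume was calculated as LW2/2. Tumor formation was scored as mice with tumors per total (20 per group), and tumor weight as mean ± S.D. Groups were compared by one-way ANOVA with LSD post-hoc comparisons.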

Rattus norvegicus [4] = experiment: Increase in bone mineral density in ovariectomized Wistar rat dosed orally after 10 weeks; format: functional, organism-based
How it was run: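 Female Wistar rats sham-operated or ovariectomized, fed compound orally every 2 days at indicated doses; femur/tibia BMD by DEXA under ketamine (87 mg/kg)/xylazine (13 mg/kg) anesthesia and serum ALP measured 10 weeks after surgery; n = 8/group, means ± S.D.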

Osteoblast [5] = experiment: Increase in osteocalcin levels in rat primary osteoblast cells at 1 uM after 72 hrs by ELISA; format: functional, cell-based
How it was run: (§3)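 Cells treated with 1 μm for 72 h; osteocalcin or osteopontin in culture medium by sandwich ELISA, HRP-streptavidin/TMB, 450 nm; percent change versus untreated control.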

MG-63 = experiment: Increase in osteocalcin levels in human MG63 cells at 1 uM after 72 hrs by ELISA; format: functional, cell-based; how it was run: as §3
Osteoblast [6] = experiment: Effect on procollagen 1 alpha 2 gene expression in rat primary osteoblast cells assessed as expression ratio of treated to untreated control by microarray analysis; format: functional; how it was run: as §1
Osteoblast [7] = experiment: Reversal of increase in ER.DNA complex in rat primary osteoblast cells at 1 uM by RT-PCR in presence of PP2; format: functional, cell-based
Osteoblast [8] = experiment: Effect on matrix metalloprotease 2 gene expression in rat primary osteoblast cells assessed as expression ratio of treated to untreated control by microarray analysis; format: functional; how it was run: as §1
Osteoblast [9] = experiment: Increase in BMP2 levels in rat primary osteoblast cells at 1 uM by Western blot; format: functional, cell-based; conditions: TDE = time-dependent effect
How it was run: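 Osteoblasts treated with 1 μm for the indicated times; lysates resolved by SDS-PAGE, transferred to nitrocellulose, probed with anti-BMP-2, ECL detection.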

Osteoblast [10] = experiment: Effect on integrin alpha 2 gene expression in rat primary osteoblast cells assessed as expression ratio of treated to untreated control by microarray analysis; format: functional; how it was run: as §1
MCF7 [11] = experiment: Antitumor activity against human MCF7 cells xenografted in SCID mouse orthotropic model assessed as inhibition of 17beta estradiol-induced tumor formation at 10 mg/kg for 2 days; format: functional; set-up: scale not given: the % may be the effect or the level left; how it was run: as §2
Osteoblast [12] = experiment: Effect on bone morphogenetic protein 5 gene expression in rat primary osteoblast cells assessed as expression ratio of treated to untreated control by microarray analysis; format: functional
Osteoblast [13] = experiment: Effect on procollagen 3 alpha 1 gene expression in rat primary osteoblast cells assessed as expression ratio of treated to untreated control by microarray analysis; format: functional; how it was run: as §1
[14] = Reversal of induction in nuclear translocation of ERalpha in mouse MC3T3-E1 cells transfected with dominant-negative mutant Src expression vector at 1 uM; format: functional, cell-based
How it was run: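 Src phosphorylation, ERα nuclear translocation and BMP-2 protein analysed by Western blot with ECL detection. Three independent experiments.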

Osteoblast [15] = experiment: Inhibition of antiapoptotic activity in rat primary osteoblast cells at 1 uM after 48 hrs in presence of noggin; format: functional, cell-based
MCF7 [16] = experiment: Reduction in anchorage-independent colony formation of human MCF7 cells at 1 uM by soft agar colony forming assay; format: functional, cell-based
How it was run: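 Seeded in 0.35% noble agar in DMEM/10% FBS over a 0.7% agar bed. Colonies of at least 50 μm counted after 3 weeks under a dissecting microscope, six replicates per treatment. Three separate experiments.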

Osteoblast [17] = experiment: Increase in osteopontin levels in rat primary osteoblast cells at 1 uM after 72 hrs by ELISA; format: functional, cell-based; how it was run: as §3
Osteoblast [18] = experiment: Effect on procollagen 4 alpha 1 gene expression in rat primary osteoblast cells assessed as expression ratio of treated to untreated control by microarray analysis; format: functional; how it was run: as §1
[19] = biological target: T1, Estrogen receptor (Mus musculus) (UniProt P19785); experiment: Reversal of increase in DNA-binding activity of ERalpha in nuclear extracts of mouse MC3T3-E1 cells by electrophoretic mobility shift assays in presence of ICI-182780; format: cell-based
T1 sequence (whole entry): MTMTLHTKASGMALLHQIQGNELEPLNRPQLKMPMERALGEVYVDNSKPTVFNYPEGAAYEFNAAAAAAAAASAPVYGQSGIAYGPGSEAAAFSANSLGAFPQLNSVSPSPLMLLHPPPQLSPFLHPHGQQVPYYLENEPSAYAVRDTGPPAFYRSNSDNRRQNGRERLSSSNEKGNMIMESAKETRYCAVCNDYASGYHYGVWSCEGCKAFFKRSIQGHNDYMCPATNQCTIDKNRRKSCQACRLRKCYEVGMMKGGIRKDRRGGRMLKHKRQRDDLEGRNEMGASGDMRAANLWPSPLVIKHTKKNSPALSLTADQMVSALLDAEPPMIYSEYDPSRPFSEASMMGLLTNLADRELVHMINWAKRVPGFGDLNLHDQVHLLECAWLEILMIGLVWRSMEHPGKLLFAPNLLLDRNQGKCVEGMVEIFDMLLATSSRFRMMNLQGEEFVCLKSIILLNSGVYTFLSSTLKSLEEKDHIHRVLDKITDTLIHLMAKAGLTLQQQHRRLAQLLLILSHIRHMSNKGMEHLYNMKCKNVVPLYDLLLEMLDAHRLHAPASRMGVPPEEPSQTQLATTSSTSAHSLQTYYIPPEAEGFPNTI
How it was run: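 Nuclear extracts of MC3T3-E1 cells. ER-binding probe [α-32P]dCTP end-labeled, 20-min binding at room temperature, 5-fold unlabeled competitor where used. Complexes resolved on 5% nondenaturing PAGE in Tris-borate-EDTA pH 8.3, then autoradiography.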

[20] = biological target: RAC-alpha serine/threonine-protein kinase (Homo sapiens) (UniProt P31749); experiment: Reversal of induction of Akt inactivation in human MDA-MB-231 cells transfected with constitutively activated Akt mutant; format: cell-based
Sequence of RAC-alpha serine/threonine-protein kinase (Homo sapiens) (P31749 whole entry): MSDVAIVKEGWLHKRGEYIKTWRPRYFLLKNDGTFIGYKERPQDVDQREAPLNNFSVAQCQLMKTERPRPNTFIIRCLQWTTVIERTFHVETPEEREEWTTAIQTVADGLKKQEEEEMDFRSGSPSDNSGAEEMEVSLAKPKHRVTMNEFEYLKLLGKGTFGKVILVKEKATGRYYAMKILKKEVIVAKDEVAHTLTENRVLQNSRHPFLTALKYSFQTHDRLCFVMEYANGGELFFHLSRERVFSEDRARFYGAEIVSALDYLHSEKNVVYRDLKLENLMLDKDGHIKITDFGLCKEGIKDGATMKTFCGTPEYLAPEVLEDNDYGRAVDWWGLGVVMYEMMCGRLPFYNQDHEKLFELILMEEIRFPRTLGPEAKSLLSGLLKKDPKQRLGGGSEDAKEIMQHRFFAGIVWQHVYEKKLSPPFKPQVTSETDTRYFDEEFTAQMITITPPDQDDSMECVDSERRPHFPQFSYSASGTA

Osteoblast [21] = experiment: Effect on bone morphogenetic protein 8b gene expression in rat primary osteoblast cells assessed as expression ratio of treated to untreated control by microarray analysis; format: functional

Question: For `Oc1ccc(/C=C/c2cc(O)cc(O)c2)cc1` [RESVERATROL], which Activity (MC3T3-E1) is on record?
Answer: Its Activity is “Active”.

Question: And the Ratio (Osteoblast [1])?
Answer: The Ratio was 0.44.

Question: And the Activity (Rattus norvegicus [2])?
Answer: Its Activity is “Active”.

Question: What about the Activity [3] of the same molecule?
Answer: Its Activity is “Active”.

Question: And the Activity (MDA-MB-231)?
Answer: Its Activity is 43.6%.

Question: And the Activity (Rattus norvegicus [4])?
Answer: The Activity was “Dose-dependent effect”.

Question: What about the Activity (Osteoblast [5]) of the same molecule?
Answer: The Activity was “Active”.

Question: And the Activity (MG-63)?
Answer: Its Activity is “Active”.

Question: What about the Ratio (Osteoblast [6]) of the same molecule?
Answer: The Ratio was 8.24.

Question: What about the Activity (Osteoblast [7]) of the same molecule?
Answer: Its Activity is “Active”.

Question: What about the Ratio (Osteoblast [8]) of the same molecule?
Answer: Its Ratio is 0.46.

Question: What about the Activity (Osteoblast [9]) of the same molecule?
Answer: Its Activity is “tde”.

Question: What about the Ratio (Osteoblast [10]) of the same molecule?
Answer: Its Ratio is 2.24.

Question: What about the Activity (MCF7 [11]) of the same molecule?
Answer: Its Activity is 40%.

Question: What about the Ratio (Osteoblast [12]) of the same molecule?
Answer: The Ratio was 0.97.

Question: And the Ratio (Osteoblast [13])?
Answer: The Ratio was 4.41.

Question: What about the Activity [14] of the same molecule?
Answer: The Activity was “Active”.

Question: And the Activity (Osteoblast [15])?
Answer: The Activity was “Active”.

Question: And the Activity (MCF7 [16])?
Answer: The Activity was “Active”.

Question: And the Activity (Osteoblast [17])?
Answer: Its Activity is “Active”.

Question: And the Ratio (Osteoblast [18])?
Answer: The Ratio was 8.15.

Question: And the Activity [19]?
Answer: Its Activity is “Active”.

Question: What about the Activity [20] of the same molecule?
Answer: Its Activity is “Active”.

Question: What about the Ratio (Osteoblast [21]) of the same molecule?
Answer: The Ratio was 1.82.
